ROMK mod = modulates human ROMK potassium channel activity. P48048. Tet-inducible ROMK, thallium flux fluorescence; actives lie on both sides. B-score at 10 µM. 130,000 tested, 2% active;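 active = signal ratio slope over the read window, or its plate-corrected B-score, at least 3 SD from the plate mean, either direction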;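 also: B-score of the F/F0 ratio slope over 7 to 12 s after thallium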
RBBP9 inh = inhibitors of human serine hydrolase RBBP9 | O75884 | recombinant RBBP9, FP-Rh probe fluorescence polarization | inhibition, % at 7.94 µM | 220,000 tested, 0.2% active;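 active = inhibition above the campaign mean of all tested compounds plus 3 SD, cut at about 14% in these data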
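Test system: recombinant human RBBP9; Timing: 30 min then 45 min, 25 °C; Detection: fluorescence polarization; Control set: RBBP9 with DMSO as uninhibited control, no-protein wells as full inhibition; Compound dosing: one concentration, 7.94 µM nominal, 0.794% DMSO; Probe or stimulus: FP-Rh activity-based probe, 375 nM before mixing.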
KCC2 mod = modulators of human KCC2 chloride dependent transport; KCC2 cells, thallium flux FluoZin-2 fluorescence; B-score of Tl+ flux slope (higher = more flux/activation; lower = inhibition) at 10 µM; 190,000 tested, 2.2% active; AID 1456;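 active = thallium flux slope and its plate-corrected score both differing from the plate sample mean at a set confidence after two filtering rounds, in either direction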;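 also: slope of fluorescence scaled to starting intensity during 10 to 20 s after thallium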
p47phox inh = inhibitors of human p47phox binding. P14598. p47phox/p22phox peptide binding, fluorescence polarization, 2 h. inhibition, % at 24.7 µM. 220,000 tested, 0.53% active. AID 1274;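 active = inhibition above about 30%, limit read from the data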
WT yeast gro inh = growth inhibition of WT yeast, mitochondrial fusion screen. mitochondrial fusion phenotypic screen, WT strain. inhibition, % at 10 µM. 190,000 tested, 2.1% active. AID 1362; in the data active = inhibition above about 58%; tested in S. cerevisiae
14-3-3 Bad inh = disrupts binding of bovine 14-3-3 zeta to phospho-Bad peptide. P63103. TR-FRET 14-3-3zeta/Dy647-pBad peptide displacement, 1 h. inhibition, % at 21.7 µM. 220,000 tested, 0.71% active. AID 781;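 active = inhibition above about 70%, limit read from the data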
Of the large screens only hits and unclear results are named; the others gave an inactive call; [ ] = remark or other dose. In the library only some 5.8% were active in any assay of this set; here they are far more common.

COc1ccc(N=Nc2nc3cc(Br)c(Br)cc3n2C)c(OC)c1	WT yeast gro inh 61 (no result: ROMK mod)
COc1ccccc1/C=c1\sc2nc(-c3cccs3)nn2c1=O	none (no result: ROMK mod, p47phox inh, WT yeast gro inh, 14-3-3 Bad inh)
Cc1ccc(-c2ccc(SCC(=O)N3CCCc4ccccc43)nn2)cc1	none (no result: ROMK mod)
O=[N+]([O-])c1cc(Oc2cccnc2)cc([N+](=O)[O-])c1	none
CCOC(=O)N1CCN(Cc2ccc(F)cc2F)CC1	14-3-3 Bad inh 91 (no result: ROMK mod)
COc1ccc(/C=N/NC(=O)COc2cc(C)cc(C)c2)cc1COC(C)=O	none (no result: KCC2 mod)
CCCn1nnc(NC(=O)c2ccc(-c3cccc(Cl)c3)o2)n1	WT yeast gro inh 73.9 (no result: ROMK mod)
O=C(c1ccc(F)cc1)N1CCCC(C(=O)N2CCc3ccccc3C2)C1 (stereo unspecified)	none (no result: WT yeast gro inh)
CCCN(CCO)Cc1ccc(Br)cc1	14-3-3 Bad inh 84.2 (no result: ROMK mod)
C=CCNC(=S)N/N=C/c1ccc(C(C)(C)C)cc1	WT yeast gro inh 76
CC(C)NC(=O)NC(=O)COC(=O)Cc1c(F)cccc1Cl	none
Cc1ccc(-n2[nH]c(C)c(C=Nc3cc(C)ccn3)c2=O)cc1	KCC2 mod 4.2
CC(/C=C/c1ccco1)=N\NC(=O)c1cc(C)[nH]n1	none (no result: ROMK mod, KCC2 mod)
COc1ccc2nc(NC(=O)Cn3cnc4ccccc4c3=O)sc2c1	none (no result: ROMK mod, WT yeast gro inh)
C/C(=N\Nc1ccc(Cl)c(Cl)c1)c1ccc(-n2ccnc2)cc1	WT yeast gro inh 69
CC(C)/C(=N/Nc1ccccc1[N+](=O)[O-])c1ccccc1	WT yeast gro inh 64
Cc1cncn1CCc1nc2c3ccccc3nc(SCC(=O)Nc3cccc(Cl)c3)n2n1	p47phox inh 50
Cc1c(Cc2ccccc2)sc(NC(=O)/C=C/c2cccc3ccccc23)c1C(N)=O	none (no result: ROMK mod)
COc1ccccc1N1CCN(c2ncc(C(=O)N3CCN(c4cccc(Cl)c4)CC3)c3ccccc23)CC1	WT yeast gro inh 59
CCOc1ccc(-c2nc(-c3cccnc3)no2)cc1	none (no result: ROMK mod)
CN1CCN(CCOc2cccc(Cl)c2)CC1	14-3-3 Bad inh 73 (no result: ROMK mod)
Cc1nnc(SCC(=O)Nc2cc(-c3cc(C)c(C)cc3C)nn2-c2ccccc2)s1	WT yeast gro inh 63
CCOC(=O)CCn1c2nc(C)cc(C)c2c(=O)n1-c1ccccc1	p47phox inh 33.9 (no result: ROMK mod, 14-3-3 Bad inh)
COCc1nnc(NC(C)=O)s1	none
N#Cc1c(Oc2ccc3ccccc3c2)sc(C(=O)c2ccccc2)c1N	none (no result: ROMK mod)
CC(C(=O)Nc1cccc(S(=O)(=O)N2CCOCC2)c1)N1CCN(c2ccc(F)cc2)CC1 (stereo unspecified)	none
COc1ccccc1-c1nnc(Nc2nc3c(OC)cccc3s2)o1	ROMK mod 2.38, KCC2 mod 4.15
Fc1ccccc1Nc1nc2c(s1)CCc1ccccc1-2	WT yeast gro inh 64 (no result: ROMK mod)
CCC/C(=N/NC(=O)c1cccc(Cl)c1)c1ccccc1	KCC2 mod 12
O=C1CSC(c2cccc([N+](=O)[O-])c2)N1c1ccccc1F (stereo unspecified)	none
CC(C)(C)NS(=O)(=O)c1cnc(Cl)c(Cl)c1	WT yeast gro inh 60 (no result: ROMK mod, KCC2 mod)
COc1cc(C(c2nnnn2C2CCCC2)N2CCN(C)CC2)cc(OC)c1OC (stereo unspecified)	14-3-3 Bad inh 80 (no result: KCC2 mod)
Nc1ccc(Sc2cnn(-c3ccccc3)c(=O)c2Cl)cc1	none (no result: ROMK mod)
COc1cccc(-c2cc3nc(-c4ccccc4)cc(N4CCCC(O)C4)n3n2)c1 (stereo unspecified)	WT yeast gro inh 69.2
Oc1ccccc1CN(Cc1ccco1)CC(O)COCc1ccc(Cl)cc1 (stereo unspecified)	WT yeast gro inh 68
CN1CCN(C(=O)c2ccc3c(=O)n(Cc4ccc(Cl)cc4)c(=S)[nH]c3c2)CC1	none
CCOc1ccc(-c2c[n+]3c(n2-c2ccccc2)CCCCC3)cc1	none (no result: ROMK mod)
C=CCn1c(C)cc(C2=NNC(=NCc3ccccc3)SC2)c1C	none
Cn1c(-c2sc3ccccc3c2Cl)n[nH]c1=S	KCC2 mod 13 (no result: ROMK mod)
COC(=O)CNC(c1ccccc1)c1cc(C)ccc1NC(=O)CNC(=O)OCc1ccccc1 (stereo unspecified)	none
Nc1nc(-c2ccc3c(c2)CCCC3)cs1	WT yeast gro inh 81 (no result: ROMK mod)
Cc1ncc(CN=Cc2ccc(Cl)cc2)c(N)n1	none (no result: ROMK mod, WT yeast gro inh)
CC(C)C1C(c2ccccc2)NC(c2ccccc2)CC1(O)c1ccc(F)cc1 (stereo unspecified)	none (no result: ROMK mod, WT yeast gro inh)
COc1ccccc1/C=C/C=N\N1CCN(Cc2ccccc2Cl)CC1	WT yeast gro inh 63 (no result: ROMK mod)
OCCOc1cccc(CN2CCC(CO)(CCOc3ccccc3)CC2)c1	none (no result: ROMK mod)
O=C(O)c1ccc(/C=N/n2cc(-c3ccccc3)[nH]c2=S)cc1	none (no result: ROMK mod, WT yeast gro inh)
Cc1ccc(S(=O)(=O)NNC(=O)c2cc(C)cs2)cc1	none (no result: WT yeast gro inh)
O=C(Nc1nc(=O)c2ccccc2s1)c1ccc(F)cc1	KCC2 mod 47 (no result: ROMK mod)
COC(=O)c1ccc(COc2cccc(C)c2C)cc1	none
CCOc1ccc(NC(=O)C(c2ccccn2)N(C(=O)CCl)c2ccc(OCC)cc2)cc1 (stereo unspecified)	none
CC(=O)Nc1cc(OC(C)=O)c2nonc2c1OC(C)=O	ROMK mod -4.2 (no result: KCC2 mod, p47phox inh, WT yeast gro inh, 14-3-3 Bad inh)
O=C(CCOc1ccccc1)Nc1cccc([N+](=O)[O-])c1	none
COc1cc(C=C(c2nc3ccccc3s2)c2nc3ccccc3s2)cc(OC)c1O	WT yeast gro inh 74
Cc1cc(=O)[nH]c2ccccc12	none (no result: ROMK mod)
Cc1ccc(NC(=S)N/N=C/c2c(Cl)cccc2Cl)c(C)c1	KCC2 mod 53
COC(=O)c1ccccc1NC(=S)N1CCN(c2ccc(OC)cc2)CC1	none
Cc1ccc(/C=C2\SC(=S)N(c3cccnc3)C2=O)o1	none (no result: ROMK mod, WT yeast gro inh)
CC1CCN(c2ccccc2NC(=S)NC(=O)c2cccs2)CC1	KCC2 mod 9.5 (no result: ROMK mod)
O=C(COC(=O)Cc1ccc(Br)cc1)NC12CC3CC(CC(C3)C1)C2	WT yeast gro inh 84
Cc1ccc(Cl)cc1NC(=S)N(Cc1ccccc1)Cc1cccnc1	none
O=C(NCC1CCCO1)c1onc(CSc2ccccc2)c1C(=O)O (stereo unspecified)	14-3-3 Bad inh 72 (no result: ROMK mod)
Oc1ccccc1Nc1nc(NCC2CCCO2)c2ccccc2n1 (stereo unspecified)	14-3-3 Bad inh 77
O=C(Nc1ccc(Cl)c(Cl)c1)OCc1cccnc1	WT yeast gro inh 79.0 (no result: KCC2 mod)
CCC(/C=C1\Sc2ccc(OC)cc2N1CCO)=C\c1sc2ccc(OC)cc2[n+]1CCO	WT yeast gro inh 84
COC(=O)c1ccccc1NC(=O)CSc1nc2cccnc2n1C	none

Screening data from PubChem.
